Assay [1] has as its target T1, UBA5 (Homo sapiens, UniProt Q9GZZ9).
T1 sequence (Q9GZZ9 37-346): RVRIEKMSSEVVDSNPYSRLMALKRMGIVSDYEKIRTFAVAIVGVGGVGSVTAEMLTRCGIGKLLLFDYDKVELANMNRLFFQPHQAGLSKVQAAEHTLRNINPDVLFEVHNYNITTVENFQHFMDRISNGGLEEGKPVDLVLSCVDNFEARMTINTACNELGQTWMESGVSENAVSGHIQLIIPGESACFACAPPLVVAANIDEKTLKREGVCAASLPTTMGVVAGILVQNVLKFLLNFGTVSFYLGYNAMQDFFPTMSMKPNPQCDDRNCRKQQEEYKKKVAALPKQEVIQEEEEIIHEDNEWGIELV
Nature of the assay: AMP-Glo UBA5 UFMylation assay. Format: biochemical. The note with it: read-out: IC50-UBA5-Glo; UBA5 0.8 μM; UFM1 5 μM; ATP 5 μM.

In assay [2] the target is T1, UBA5. Put plainly: Fluorescence polarization. The note with it: titration. Format: biochemical. The method, boiled down:
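UBA5 (1 μM) preincubated 1 h with test compound (0–25 μM), then UFM1 (2.5 μM) and ATP (20 μM) added for 30 min at RT. Transcreener detection reagent (anti-AMP antibody, Alexa Fluor 633 AMP tracer) added for 1.5 h. AMP read as fluorescence polarization. IC50 by curve fitting, triplicate.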
In general terms: Fluorescence polarisation rises when a labelled molecule tumbles more slowly, as on binding a larger partner.

The subject of assay [3] is coupling enzymes in the AMP-Glo kit. Put plainly: UBA5-free AMP-Glo coupling enzyme assay. The class given is biochemical. The note with it: 3 mM, no UBA5, ATP 5 μM with or without AMP 5 μM. The method in brief:
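Without UBA5: test compound (0–100 μM) incubated 30 min with AMP-Glo kit components and UFM1 (5 μM), then AMP added to a final 5 μM as direct substrate. Luminescence endpoint read at 37 °C with 2 min integration. Normalized to DMSO wells with AMP (100%) and without AMP (0%). Triplicate.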

Assay [4] addresses T1, UBA5. Nature of the assay: Gel-based UBA5-UFM1 charging assay. Format: biochemical. The note with it: UBA5 12 μM; UFM1 25 μM; ATP 2 mM; 2 h. The method, boiled down: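 UBA5 (12 μM) incubated 1 h with test compound (0–100 μM) in 50 mM Bis-Tris pH 6.5, 100 mM NaCl, 10 mM MgCl2. UFM1 (25 μM) and ATP (2 mM) then added for 2 h at 30 °C; zero time points taken before ATP addition. Gel read-out of UBA5–UFM1 thioester, duplicate.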

Assay [5] deals with UBA5. The note with it: read-out: IC50 (UBA5); cited from earlier work.
The test system of assay [6] is global cellular ubiquitination in HEK293T cells. Put plainly: Global cellular ubiquitination. The class given is cell-based, Human. The note with it: compounds 60 μM, TAK-243 125 or 250 nM, 5 h.

For `COc1ccc(CNC(=O)CCl)cc1OC` [DKM 2-93], the IC50 was 547 µM in assay [1] and 430 µM in assay [5]. In addition, the “inhibition of UBA5 reaction in FP assay” value in assay [2] is recorded as “dose-dependently inhibited the reaction”. Also, the “interference with the AMP-Glo detection system” value in assay [3] is given as “does not significantly interfere”. Besides, in assay [4], the “UBA5-UFM1 thioester formation (UFM1 activation)” value is “significantly reduced UFM1 activation”.

With `NS(=O)(=O)OC[C@H]1C[C@@H](Nc2ccnc3cc(-c4cccc(SC(F)(F)F)c4)nn23)[C@H](O)[C@@H]1O` [TAK-243], in assay [6], the global cellular ubiquitination entry is given as “markedly reduced global cellular ubiquitination”.

For the compound `Nc1ncnc2c1ncn2[C@@H]1O[C@H](COS(N)(=O)=O)[C@@H](O)[C@H]1O` [adenosine 5’-sulfamate (ADS), adenosine 5’-sulfamate], in assay [5], the IC50 is 13 µM.

As usually defined, the IC50 is the point on the concentration scale where inhibition reaches its midpoint.

(Values after publication PMC13618202 (ACS chemical biology, 2026).)
